The subject of one experiment is BE. Nature of the experiment: cytotoxic activity against human colon carcinoma BE cell lines. The format is functional. The essentials:
(§1)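 Clonogenic survival: exponentially growing cells suspended at 1.7-2 × 10^5 cells/mL in serum-free MEM/HEPES, exposed 2 h at 37 °C, 5% CO2 to five final drug concentrations (solvent ethanol or DMSO, at most 1%), washed, plated at 2-3 densities, grown 10 days. Crystal violet-stained colonies of ≥50 cells counted; LC99 from log surviving fraction vs concentration.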

For experiment [1], the target named is NAD(P)H dehydrogenase [quinone] 1 (Homo sapiens) (UniProt P15559). Nature of the experiment: Kinetic analysis using purified human DT-diaphorase. The essentials:
(§2)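 Purified human DT-diaphorase (4.8 × 10-4 mg) with 1 mM NADH, 55 µM cytochrome c, 0.01 mM dithiothreitol in 0.05 M Tris pH 7.6; quinone in DMSO starts reaction. Run in triplicate at 25 °C, following cytochrome c reduction at 550 nm, no-enzyme background controls. Initial linear rates; KM and Vmax from Hanes plot.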

The next experiment relates to HT-29. Description: cytotoxic activity against human colon carcinoma HT-29 cell lines. The format is functional. The essentials: as §1
For experiment [2], the target named is NAD(P)H dehydrogenase [quinone] 1 (Homo sapiens) (UniProt P15559). Nature of the experiment: Ratio of Kcat and Km. The essentials: as §2
Sequence of NAD(P)H dehydrogenase [quinone] 1 (Homo sapiens) (P15559 whole entry): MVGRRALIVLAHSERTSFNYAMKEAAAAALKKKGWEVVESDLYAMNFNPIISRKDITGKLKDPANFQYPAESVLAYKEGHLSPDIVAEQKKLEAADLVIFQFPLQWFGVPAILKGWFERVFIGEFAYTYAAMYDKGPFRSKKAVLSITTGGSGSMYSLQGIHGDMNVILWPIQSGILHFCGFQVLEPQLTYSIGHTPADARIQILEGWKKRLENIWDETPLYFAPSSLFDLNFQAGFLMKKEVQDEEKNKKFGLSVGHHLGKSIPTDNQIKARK
The target is the same in experiment [3]. Description: Ratio of Vmax and Km. On the set-up: unit not given here. The essentials:
as §2

15 compounds from ChEMBL document CHEMBL1133441, “Development of novel quinone phosphorodiamidate prodrugs targeted to DT-diaphorase” (2000) can be followed below.

The structures appear in SMILES notation.

For `CN(CCCl)P(=O)(OCC1=CC(=O)c2ccccc2C1=O)N(C)CCCl`, the results for the LC99 with BE and in the experiment on HT-29 were 2.8 µM and 4.5 µM, respectively. In experiment [1], this compound gave a k cat of 190 s⁻¹. The Ratio was 1.4 in experiment [2] and 1.2 in experiment [3].
On the same counts, the results for `CC1=C(COP(=O)(N(C)CCBr)N(C)CCBr)C(=O)c2ccccc2C1=O` are 0.44 µM, 1.5 µM, 180 s⁻¹, 0.5 and 0.44.
Take `NP(=O)(OCC1=CC(=O)c2ccccc2C1=O)N(CCBr)CCBr` (stereo not drawn): the LC99 came out at 4.6 µM in the experiment on BE and 7.8 µM in the experiment on HT-29. Also, in experiment [1], the k cat came to 46 s⁻¹. Also, the Ratio was 2.2 in experiment [2] and 2 in experiment [3].
Regarding `NP(=O)(OCC1=CC(=O)c2ccccc2C1=O)N1CCOCC1` (stereo not drawn), the LC99 in the experiment with BE was determined as 72 µM; with HT-29, 89 µM. In experiment [1], the k cat is 15 s⁻¹. The Ratio is 0.16 in experiment [2] and 0.83 in experiment [3].
On to `CC1=C(COP(N)(=O)N(CCCl)CCCl)C(=O)c2ccccc2C1=O` (stereo not drawn), for which the LC99 was determined as 1 µM in the experiment on BE and 2.1 µM in the experiment on HT-29. Further, in experiment [1], the k cat turned out to be 78 s⁻¹. Moreover, the Ratio in experiment [2] was found to be 8.6; in experiment [3], 0.76.
On the same counts, the results for `NP(=O)(OCC1=CC(=O)c2ccccc2C1=O)N(CCCl)CCCl` (stereo not drawn) are 13 µM, 11 µM, 51 s⁻¹, 2 and 1.8.
On the same counts, the results for `CN(CCBr)P(=O)(OCC1=CC(=O)c2ccccc2C1=O)N(C)CCBr` are 1.2 µM, 4.5 µM, 115 s⁻¹, 1.3 and 1.1.
As to `CC(=O)OCC1=CC(=O)c2ccccc2C1=O`, the results for the LC99 in the experiment with BE and in the experiment on HT-29 were 22 µM and 64 µM, respectively. The compound further returned a k cat in experiment [1] of 280 s⁻¹. In addition, the Ratio in experiment [2] worked out at 1.6; in experiment [3], 1.4.
The corresponding values for `CSC1=C(COP(N)(=O)N(CCCl)CCCl)C(=O)c2ccccc2C1=O` (stereo not drawn) are 5.9 µM, 4.2 µM, 72 s⁻¹, 1.2 and 1.1.
As to `CC1=C(COP(N)(=O)N(CCBr)CCBr)C(=O)c2ccccc2C1=O` (stereo not drawn), the values for the LC99 with BE and in the experiment with HT-29 were 1.2 µM and 1.7 µM, respectively. In experiment [1], this compound gave a k cat of 63 s⁻¹. Further, the Ratio turned out to be 9.1 in experiment [2] and 0.81 in experiment [3].
The corresponding values for `Cn1c(COP(N)(=O)N(CCBr)CCBr)nc2c1C(=O)C=CC2=O` (stereo not drawn) are 120 µM, 130 µM, 66 s⁻¹, 3.1 and 0.28.
Consider `O=C1C=C(COP(=O)(NCCCl)NCCCl)C(=O)c2ccccc21`, for which the LC99 with BE amounted to 7.8 µM; in the experiment with HT-29 it was 14 µM. In experiment [1], this compound displayed a k cat of 88 s⁻¹. The Ratio was 2.3 in experiment [2] and 2.1 in experiment [3].
The corresponding values for `Cn1c(COP(N)(=O)N(CCCl)CCCl)nc2c1C(=O)C=CC2=O` (stereo not drawn) are 300 µM, 220 µM, 41 s⁻¹, 4.5 and 0.4.
Regarding `NP(=O)(OCC1=C(Br)C(=O)c2ccccc2C1=O)N(CCCl)CCCl` (stereo not drawn), the LC99 with BE stood at 3.3 µM; in the experiment on HT-29, 4.1 µM. In experiment [1], the k cat was 97 s⁻¹. Further, the Ratio worked out at 3 in experiment [2] and 2.7 in experiment [3].
`CC1=CC(=O)c2ccccc2C1=O` came in with a k cat in experiment [1] of 700 s⁻¹. Also, the Ratio in experiment [2] was 5.8; in experiment [3] it was 0.5.
